Measurements taken from ChEMBL document CHEMBL4024789, “Neutral Porphyrin Derivative Exerts Anticancer Activity by Targeting Cellular Topoisomerase I (Top1) and Promotes Apoptotic Cell Death without Stabilizing Top1-DNA Cleavage Complexes” (J Med Chem, 2018).
Calls of active or inactive are those of the source. No cut-off for these calls is given here.

Tests used:
[1] = target: T1, DNA topoisomerase 1 (Homo sapiens) (UniProt P11387); experiment: Binding affinity to recombinant human topoisomerase-1 expressed in baculovirus infected sf9 cells assessed as intrinsic tryptophan fluorescence quenching up to 1.25 uM by Job's plot analysis
T1 sequence (whole entry): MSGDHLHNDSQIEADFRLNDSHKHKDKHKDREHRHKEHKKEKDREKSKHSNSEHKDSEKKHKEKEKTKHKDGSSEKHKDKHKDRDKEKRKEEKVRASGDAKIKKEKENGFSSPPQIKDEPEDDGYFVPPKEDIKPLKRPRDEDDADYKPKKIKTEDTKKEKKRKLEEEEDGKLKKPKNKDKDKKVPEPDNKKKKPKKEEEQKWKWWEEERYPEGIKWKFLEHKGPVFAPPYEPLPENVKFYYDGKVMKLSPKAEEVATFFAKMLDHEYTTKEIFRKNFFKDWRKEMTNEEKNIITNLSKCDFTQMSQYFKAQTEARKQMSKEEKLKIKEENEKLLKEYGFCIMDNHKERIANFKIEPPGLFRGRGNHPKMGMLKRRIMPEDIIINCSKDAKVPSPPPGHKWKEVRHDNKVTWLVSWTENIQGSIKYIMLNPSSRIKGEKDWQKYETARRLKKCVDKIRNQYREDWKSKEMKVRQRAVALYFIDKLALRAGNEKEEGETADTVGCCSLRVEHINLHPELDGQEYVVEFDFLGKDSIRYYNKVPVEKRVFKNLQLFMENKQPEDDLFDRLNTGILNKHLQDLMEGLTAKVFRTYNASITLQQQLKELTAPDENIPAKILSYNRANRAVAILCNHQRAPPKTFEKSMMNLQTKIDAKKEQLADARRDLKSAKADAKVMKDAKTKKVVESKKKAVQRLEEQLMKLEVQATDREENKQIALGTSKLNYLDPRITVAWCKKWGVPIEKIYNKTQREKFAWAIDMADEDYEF
Procedure, shortened: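 Job plot by continuous variation: Top1 (from Sf-9 cells infected with recombinant baculovirus) and compound varied to a combined final 1.25 μM. Tryptophan fluorescence quenching read at 350 nm with excitation at 295 nm. Mean ± SD of three independent experiments.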

[2] = target: T2, DNA topoisomerase 1 (Homo sapiens, UniProt P11387); experiment: Inhibition of recombinant human topoisomerase-1 expressed in baculovirus infected sf9 cells using supercoiled pBS SK(+) DNA as substrate after 15 mins by ethidium bromide staining based agarose gel electrophoresis method
T2 sequence (P11387 whole entry): T1 sequence (whole entry)
Procedure, shortened: (§1)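 Relaxation assay: 90 fmol supercoiled pBS (SK+) DNA with 30 fmol recombinant Top1 (Sf-9/baculovirus). Compound either preincubated with Top1 for 5 min before DNA addition, or added simultaneously with DNA; then 37 °C for 15 min. Vehicle 2% DMSO. Read on 1% agarose gel. EC50 from mean ± SD of three experiments.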

[3] = tested on: MEF; experiment: Cytotoxicity against TDP1-/- MEF assessed as reduction in cell viability by MTT assay; format: cell-based; details: Mus musculus
Procedure, shortened: (§2)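 Survival of each cell line measured across a range of compound concentrations. Percent inhibition of viability at each concentration calculated against untreated control and IC50 estimated. MEFs were TDP1+/+ and TDP1–/– primary cells. Mean ± SD of at least three experiments in duplicate.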

[4] = target: T1, DNA topoisomerase 1 (Homo sapiens); experiment: (§3) Reversible inhibition of recombinant human topoisomerase-1 expressed in baculovirus infected sf9 cells at 1 uM using supercoiled pBS SK(+) DNA as substrate preincubated for 5 mins followed by substrate addition and subsequent 40 fold compound dilution measured after 15 mins by ethidium bromide staining based agarose gel electrophoresis method
Procedure, shortened: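 Recombinant Top1 (100 fmol) preincubated with 1 μM compound for 5 min at 37 °C in relaxation buffer. Mixture diluted 5-, 10-, 20- or 40-fold (final 0.2–0.025 μM), then 50 fmol pBS (SK+) DNA added and incubated 15 min at 37 °C. Three repeats performed.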

[5] = tested on: MCF7; experiment: Induction of ROS accumulation in human MCF7 cells at 10 uM up to 24 hrs in presence of ROS inhibitor NAC by CM-H2DCFDA dye based spectrofluorometric method; format: functional, cell-based
Procedure, shortened: (§4)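 MCF7 cells treated with 10 μM for the indicated times, with 0.2% DMSO as vehicle control, or pretreated with NAC (10 mM) for 30 min. ROS read as DCF fluorescence from CM-H2DCFDA. Mean ± SD of three independent experiments.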

[6] = target: T1, DNA topoisomerase 1 (Homo sapiens); experiment: Inhibition of CPT-induced recombinant human topoisomerase1-supercoiled pBS SK(+) DNA cleavage complex after 30 mins using topoisomerase1 expressed in baculovirus infected sf9 cells by ethidium bromide staining based agarose gel electrophoresis method
Procedure, shortened: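 Plasmid cleavage assay: 50 fmol supercoiled pBS (SK+) with 100 fmol recombinant Top1 plus compound or CPT, or Top1 with CPT before compound addition, at 37 °C for 30 min. Nicked (form II) and supercoiled (form I) DNA resolved by gel.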

[7] = tested on: HeLa; experiment: Cytotoxicity against human HeLa cells assessed as reduction in cell viability by MTT assay; format: functional, cell-based; procedure, shortened: as §2
[8] = target: T1, DNA topoisomerase 1 (Homo sapiens); experiment: Ratio of compound effect for inhibition of recombinant human topoisomerase-1 expressed in baculovirus infected sf9 cells preincubated for 5 mins followed by substrate addition to compound effect for recombinant human topoisomerase-1 expressed in baculovirus infected sf9 cells simultaneously incubated with substrate
Procedure, shortened: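 Recombinant human Top1 purified from baculovirus-infected Sf-9 cells; 30 fmol enzyme with 90 fmol supercoiled pBS (SK+) DNA (3:1 molar ratio) in relaxation buffer. Compound either preincubated with enzyme 5 min before DNA, or added simultaneously; then 37 °C, 15 min. Relaxation on 1% agarose; % inhibition quantified, EC50 from three experiments (mean ± SD).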

[9] = target: T1, DNA topoisomerase 1 (Homo sapiens); experiment: Inhibition of topoisomerase-1 in human MCF7 whole cell extracts at 0.25 to 5 uM using supercoiled pBS SK(+) DNA as substrate preincubated for 5 mins followed by substrate addition measured after 15 mins by ethidium bromide staining based agarose gel electrophoresis method
Procedure, shortened: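 Ex vivo relaxation assay with MCF7 whole-cell lysate as the Top1 source and supercoiled pBS (SK+) DNA. Compound either preincubated with lysate for 5 min before DNA, or added simultaneously; then 37 °C for 15 min. CPT control at 5 μM. Read on agarose gel; mean ± SD, n=3.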

[10] = target: T1, DNA topoisomerase 1 (Homo sapiens); experiment: Induction of proteasome-mediated topoisomerase-1 degradation in human MCF7 cells at 10 uM by Western blot method; format: cell-based; details: TDE = time-dependent effect
Procedure, shortened: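 Whole-cell extracts of MCF7 cells treated with 10 μM for the indicated times, or preincubated with MG132 (100 nM) for 4 h before 12 h compound exposure. Top1 detected by Western blot with mouse monoclonal anti-Top1 (C21).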

[11] = tested on: MCF7; experiment: Induction of ROS accumulation in human MCF7 cells at 10 uM up to 24 hrs by CM-H2DCFDA dye based spectrofluorometric method relative to control; format: functional; procedure, shortened: as §4
[12] = tested on: MEF; experiment: Cytotoxicity against TDP1+/+ MEF assessed as reduction in cell viability by MTT assay; format: cell-based; details: Mus musculus; procedure, shortened: as §2
[13] = tested on: MCF7; experiment: Cytotoxicity against human MCF7 cells assessed as reduction in cell viability up to 10 uM in presence of CPT by MTT assay; format: functional, cell-based
Procedure, shortened: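 MCF7 cells pretreated with CPT (5 μM) for 12 h, then compound added at a range of concentrations. Viability inhibition calculated relative to control and IC50 estimated. Mean ± SD, at least three experiments in duplicate.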

[14] = target: T1, DNA topoisomerase 1 (Homo sapiens); experiment: as §3, with “Inhibition” for “Reversible inhibition”, “addition” for “addition and subsequent 40 fold compound dilution”, “method relative to control” for “method”; procedure, shortened: as §1

`CN(C)c1ccc(-c2c3nc(c(-c4ccc(N(C)C)cc4)c4ccc([nH]4)c(-c4ccc(C(=O)O)cc4)c4nc(c(-c5ccc(C(=O)O)cc5)c5ccc2[nH]5)C=C4)C=C3)cc1` was tested, and the Activity [1] was “Active”, the EC50 [2] was 1.47 µM and the IC50 [3] was over 10 µM. For the same molecule, the inhibition [4] was “Active”, the Activity [5] was “inactive” and the inhibition [6] was “Dose-dependent effect”. For the same molecule, the IC50 [7] was 4.13 µM, the Ratio [8] was 2 to 3 and the inhibition [9] was “Active”. For the same molecule, the Activity [10] was “Tde”, the “fold change (FC)” value [11] was 3 - 5 and the IC50 [12] was over 10 µM. For the same molecule, the Activity [13] was “inactive” and the inhibition [14] was 85 to 99%.
